Only some compounds are listed: those with a hit (about 2.7% of all), similar ones and a draw of the others.
ABCG2 block: ABCG2 efflux pump inhibitors, primary screen, multiplex with ABCB1, IgMXP3 cells, flow cytometry. Broad substrate specificity ATP-binding cassette transporter ABCG2 (Homo sapiens), Q9UNQ0. JC-1 efflux. inhibition, % at 6.6 µM. hit rate 0.1% among 190,000;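 active = inhibition above 80%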
Target sequence (Q9UNQ0 whole entry, looked up): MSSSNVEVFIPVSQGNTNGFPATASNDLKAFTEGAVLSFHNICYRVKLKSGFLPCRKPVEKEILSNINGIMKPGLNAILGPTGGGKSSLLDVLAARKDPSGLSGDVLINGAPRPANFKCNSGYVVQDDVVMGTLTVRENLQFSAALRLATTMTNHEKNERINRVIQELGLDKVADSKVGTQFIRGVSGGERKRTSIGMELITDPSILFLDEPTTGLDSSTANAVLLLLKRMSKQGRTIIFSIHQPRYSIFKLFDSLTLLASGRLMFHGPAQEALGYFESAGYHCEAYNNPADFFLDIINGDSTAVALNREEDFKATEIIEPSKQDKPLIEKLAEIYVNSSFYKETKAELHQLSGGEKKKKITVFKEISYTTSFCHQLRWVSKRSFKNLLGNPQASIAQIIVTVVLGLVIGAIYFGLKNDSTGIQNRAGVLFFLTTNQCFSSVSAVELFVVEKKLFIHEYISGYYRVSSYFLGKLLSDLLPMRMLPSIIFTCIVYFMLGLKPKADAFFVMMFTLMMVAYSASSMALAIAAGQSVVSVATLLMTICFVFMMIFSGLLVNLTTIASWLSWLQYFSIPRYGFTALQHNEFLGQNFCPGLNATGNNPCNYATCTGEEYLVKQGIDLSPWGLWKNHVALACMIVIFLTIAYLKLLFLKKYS
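Test system: ABCG2 IgMXP3 and barcoded ABCB1 CCRF-Adr cell mix; Schedule: cells with compound and JC-1, 10 min at 25 °C, rotating, no wash; Technique: flow cytometry of retained JC-1 fluorescence; Measure: % inhibition of efflux relative to nicardipine and DMSO; Controls: nicardipine high and DMSO low controls.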
ABCB1 inh: ABCB1 efflux pump inhibitors, primary screen, cell-based, multiplex, flow cytometry, ABCG2 counter-screen; hit rate 0.067% among 190,000; inhibition, % at 6.6 µM; CCRF-Adr cells, JC-1 efflux; ATP-dependent translocase ABCB1 (Homo sapiens), P08183; in the data active = inhibition above about 40%;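 also: higher value means more JC-1 retained so stronger ABCB1 efflux block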
FLuc stim CS: FLuc activators, initial screening, artefact control for FLuc-dependent activation tests, biochemical, ATPlite luminescence; Luciferin 4-monooxygenase (Photinus pyralis), P08659; ATPlite luciferase biochemical, 10 min; 0 = ATP-free wells, 1 = DMSO control; activation factor at 10 µM; 200,000 tested, under 10 active;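 active = luciferase activation factor, scaled between plate controls, of at least 2 with compound at 10 µM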
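System: Luciferase/luciferin detection reagent, cell-free biochemical luciferase assay | Medium: PBS buffer for ATP | Dosing: Test compounds dosed from 2 mM stocks in 100% DMSO | Timing: 10 min at ambient temperature | Signal: Luminescence measurement of luciferase light output | Evaluation: Luciferase activation, seen as luminescence increase over controls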
Measles CPE: compounds protecting cells from measles virus cytopathic effect, primary screen, measles RdRp inhibitor project, single point, MLSMR library, absorbance; Measles virus-infected cells, CPE protection; hit rate 1.5% among 140,000; protection (pct of control), % at 4 µM; in the data active = protection mostly above about 24%, no sharp cut-off; inactive = mostly below about 26%
DTT redox prof: compounds producing H2O2 with reducing agent – biochemical, NIH compound library profiling, artefact control for MLSCN library redox annotation, primary screen | DTT-dependent redox cycling H2O2, phenol red/HRP absorbance; 100% = 100 µM peroxide control, 0% = buffer | activation, % at 10 µM | hit rate 0.03% among 200,000 | AID 878, 2007;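 active = activation of at least 50% relative to the plate's high and low controls in the primary single-dose screen; inactive = activation below 50%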;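 also: compound incubated with DTT at 0.8 mM final as the reducing agent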
FLuc inh counter: firefly luciferase enzyme inhibitors, primary screen, artefact control for luciferase-based inhibitor screens, biochemical, luminescence, ATPLite; AID 1006, 2008; Luciferin 4-monooxygenase (Photinus pyralis), P08659; 10 min; hit rate 1.5% among 200,000; inhibition, % at 10 µM;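 active = inhibition above about 50% when tested at 10 µM, limit read from the data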
Of the large screens only hits and unclear results are named; the others gave an inactive call.

Cn1c(CCCOc2ccc(Cl)cc2Cl)nnc1SCC(=O)Nc1ccc(F)c(Cl)c1	none
COc1cc(/C=N/OCC(=O)NC2CCCCC2)ccc1OCc1ccccc1	Measles CPE 85.8
Cc1ccc(C)n1-c1ccc(-c2ccn[nH]2)cc1	none (no result: Measles CPE)
CCOC(=O)CCSc1nc(C)c2cc(C)ccc2n1	none
CCCCCCCCCCCC(=O)c1c(O)cccc1O	none (no result: Measles CPE)
O=C1CCN(c2ncccc2[N+](=O)[O-])CC1	none (no result: Measles CPE)
COc1cc([N+](=O)[O-])ccc1N/C=C/C(=O)c1cccs1	FLuc inh counter 93
COc1ccc(S(=O)(=O)Cc2ccc(C(=O)NCc3cccnc3)o2)cc1	none
O=C(N/N=C/c1ccc2c(c1)OCO2)c1ccc2c(c1)OCCO2	FLuc inh counter 80
Cc1cc(C(=O)NP(=O)(N2CCOCC2)N2CCOCC2)c(C)n1-c1ccc(Br)cc1	Measles CPE 46
N/C(=N\OC(=O)c1ccco1)c1ccccc1	FLuc inh counter 58
Cc1ccc(S(=O)(=O)NCCc2nnc3ccc(SCC(=O)Nc4nc5ccccc5s4)nn23)cc1	Measles CPE 30
COc1ccccc1CNC(=O)CCS(=O)(=O)c1cccc2nonc12	none
O=C(c1ccccc1)c1cnc(Nc2ccccc2Cl)s1	FLuc inh counter 62.0
C(=N\Nc1ccccn1)/c1ccc2c(c1)OCCO2	FLuc inh counter 78.2 (no result: Measles CPE)
Cc1cc(C)n2nc(C(=O)N/N=C/c3c4ccccc4cc4ccccc34)nc2n1	none
CCCCn1c(NC(=O)CC)c(C#N)c2nc3ccccc3nc21	none
COC(=O)CSc1nnc(Cc2cc(=O)[nH]c(=O)[nH]2)n1-c1cccc(OC)c1	none
Cc1ccc(-c2ccc(SCC(=O)Nc3ccc4c(c3)OCCO4)nn2)cc1	FLuc inh counter 57
NNc1ncnc2c1cnn2-c1ccccc1	none
COCCCN=C1NN=C(c2cc(C)n(-c3ccccc3F)c2C)CS1	FLuc inh counter 83.8 (no result: Measles CPE)
Cc1ccc(NC(=O)CNc2ccc(N3CCOCC3)cc2)cc1S(=O)(=O)N(C)C	none (no result: Measles CPE)
Cc1ccc(C)c(NC(=O)CCc2ccc(S(=O)(=O)NC3CCCCC3)cc2)c1	none
CCN(CC)S(=O)(=O)c1ccc(C)c(NC(=O)COC(=O)CNC(=O)c2ccc(C(C)(C)C)cc2)c1	FLuc inh counter 81
C/C(=N\Nc1cccc2cccnc12)c1ccccc1O	FLuc inh counter 68.5 (no result: Measles CPE)
CCOc1cccc(OCCCCN2CCOCC2)c1	Measles CPE 80
CCC1(c2ccc(F)cc2)NC(=O)N(CC(=O)c2ccc[nH]2)C1=O (configuration not stated)	Measles CPE 30.1
N#C/C(=C(/O)CN1CCCCC1)c1nc(-c2ccc(Cl)cc2)cs1	Measles CPE 80.5
CC(=O)CSc1nc2ccccc2o1	none
CC(C)CCN1CCN(Cc2cnc(-c3ccccc3)s2)CC1CCO (configuration not stated)	none (no result: Measles CPE)
O=C(/C=C/c1ccco1)c1ccc(O)cc1	none (no result: Measles CPE)
CCN(CC)S(=O)(=O)c1ccc(O)c(NS(=O)(=O)c2ccccc2F)c1	none
CN(c1ccccc1C(=O)Nc1ccc(S(=O)(=O)N2CCOCC2)cc1)S(C)(=O)=O	none
COC(=O)c1nn(-c2ccccc2)c(=O)cc1Oc1ccc(Cl)cc1	none
CC(=O)C1=C(O)C(=O)N(Cc2ccco2)C1c1ccccc1 (configuration not stated)	Measles CPE 34
CC1COc2ccccc2N1C(=O)c1ccc(Cl)nc1 (configuration not stated)	none (no result: Measles CPE)
CCOC(=O)c1ccc(NC(=O)Cn2cccc2)cc1	none
Cc1ccc(-n2nnc(-c3cc4ccccc4nc3Cl)n2)cc1	none (no result: Measles CPE)
Cc1cc(C)n(CCCNCC(O)c2ccccc2)n1 (configuration not stated)	none
O=C(Nc1c(C(=O)Nc2cccc3ccccc23)cnn1-c1ccccc1)c1ccco1	none
O=C(CN(Cc1ccccc1)C(=O)c1cccc([N+](=O)[O-])c1)Nc1c(Cl)cc(Cl)cc1Cl	none
C=CCn1c(-c2ccc([N+](=O)[O-])cc2)n[nH]c1=S	Measles CPE 38
CCOC(=O)C(C(=O)OCC)c1cc(Br)c2noc3c2c1C(=O)c1ccccc1-3	ABCG2 block active, ABCB1 inh 156
CN(C)c1ccc(/C=N/NC(=O)C2COc3ccccc3O2)o1 (configuration not stated)	Measles CPE 17
Fc1ccc(-c2nnn(Cc3nc4ccccc4s3)n2)cc1	Measles CPE 46.3
c1ccc(CNc2nc3ccccc3[nH]2)cc1	FLuc inh counter 63.6
COc1ccc(C(=O)Nc2cc(C)on2)cc1	FLuc inh counter 73
O=C(Nc1nc2ccc(F)cc2s1)c1ccccn1	FLuc inh counter 90 (no result: Measles CPE)
CCOC(=O)Cc1ncccc1C(=O)Nc1ccc(Oc2ccccc2)cc1	none (no result: Measles CPE)
CNc1ccc(Br)cc(C(=O)/C=C/c2ccc3c(c2)OCO3)c1=O	Measles CPE 53.8
O=C(Nc1nc2ccccc2s1)c1cnccn1	FLuc inh counter 59
CC(C)Oc1ccc2ccccc2c1C=O	Measles CPE 24
CCN(CC)c1ccc(C(=O)Nc2ccccc2)cc1[N+](=O)[O-]	none (no result: Measles CPE)
CCCOc1ccc(C(=O)Nc2ccc(Cl)cn2)cc1	FLuc inh counter 53
N/C(=N\OC(=O)c1ccco1)c1ccc(Br)cc1	none
CSc1ccccc1NC(=O)CO/N=C(\C)c1cc2ccccc2o1	none
COc1ccc(C(=O)COc2cccc(NC(=O)c3ccco3)c2)cc1	none
O=C(CSC(=S)N1CCSCC1)c1ccccc1	FLuc inh counter 68 (no result: Measles CPE)
Clc1ccc(-c2nc3n(n2)Cc2ccccc2-3)cc1	FLuc inh counter 58
Cc1cc(C2=NNC(=Nc3ccccc3)SC2)c(C)n1C	FLuc inh counter 60.9 (no result: Measles CPE)
Cc1cccc(-n2ncc3c(NC(C)C)ncnc32)c1	FLuc inh counter 63
COc1cc(CN2CCC(C(=O)N3CCN(c4ccccc4F)CC3)CC2)cc(OC)c1O	Measles CPE 51
O=C(O)CCC(=O)NNc1ncnc2ccccc12	none (no result: Measles CPE)
O=C(O)c1cc(-c2ccc3c(c2)OCO3)nc2ccc(Br)cc12	FLuc inh counter 72 (no result: Measles CPE)
CCOc1ccccc1NC(=O)CCN1CCN(S(=O)(=O)c2ccc(Br)cc2)CC1	none
O=C(NC(c1ccc(Cl)cc1)c1c(O)ccc2ccccc12)c1ccccc1 (configuration not stated)	Measles CPE 42.4
Cc1ccc(-c2ccc(SCC(=O)Nc3nonc3C)nn2)cc1	none
C(=N\NC1=Nc2cccc3cccc1c23)/c1ccccc1	FLuc inh counter 67.1
CCN(CC)C(=O)Oc1ccc2ccccc2c1Br	none (no result: Measles CPE)

From PubChem
